# Compound activity from PubChem.
# Sampled rows, rich in hits. Any-hit rate of the full collection: about 3.5%.
# MrgX1 PAM: allosterically activates human MrgX1 receptor signaling; Q96LB2; MrgX1-HEK293, Fluo-4 calcium flux, FDSS; stronger effect = higher value; B-score at 10 µM; 0.63% of 310,000 active; AID 588675;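 active = plate-corrected calcium response at least 3 library SD above typical, normal starting fluorescence, not activating the receptor alone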;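 also: compound read alongside a low EC10 to EC30 dose of BAM8-22 agonist; peak minus trough fluorescence over baseline measured at the second addition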
# Target sequence (Q96LB2 whole entry, looked up): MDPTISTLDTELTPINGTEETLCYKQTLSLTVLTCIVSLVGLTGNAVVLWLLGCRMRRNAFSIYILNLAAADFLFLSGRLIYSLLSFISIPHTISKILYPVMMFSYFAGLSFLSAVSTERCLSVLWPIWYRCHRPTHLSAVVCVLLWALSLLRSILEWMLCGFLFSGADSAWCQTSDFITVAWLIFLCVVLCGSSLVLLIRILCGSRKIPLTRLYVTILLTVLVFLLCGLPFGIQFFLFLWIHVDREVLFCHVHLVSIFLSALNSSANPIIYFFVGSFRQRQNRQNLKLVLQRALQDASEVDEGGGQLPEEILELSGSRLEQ
# MrgX1 antagonist: human MrgX1 receptor antagonism, primary screen; Q96LB2; B-score at 10 µM; 1.3% of 310,000 active; MRGX1-HEK293 calcium flux, Fluo-4, BAM8-22 antagonism; stronger effect = lower value;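 active = calcium-response B-score plate-corrected more than 3 library SD below zero, starting fluorescence within 5 deviations, no agonist response on first addition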;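 also: peak minus trough fluorescence over baseline after final BAM8-22 challenge near maximal dose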
# RGS4 act: potentiators or activators of RGS4 | B-score at 10 µM | HEK293 M3R/inducible RGS4, carbachol calcium flux Fluo4; stronger effect = lower value | 0.92% of 310,000 active | AID 463111;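 active = B-score of the integrated calcium signal more than 4 SD below the library mean, with starting fluorescence not abnormally high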;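 also: negative B-score means reduced calcium response which marks RGS4 activation or potentiation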
#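 Detection: kinetic calcium fluorescence imaging with Fluo4-AM dye, 2 µM / Material: HEK293 cells with stable M3R and inducible RGS4 / Schedule: recording 10 s baseline at 1 Hz, 100 s post-agonist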
# MrgX1 agonist: agonists of human MrgX1 receptor. Q96LB2. MrgX1-HEK293 cells, Fluo-4 calcium fluorescence, agonist mode; stronger effect = higher value. B-score at 10 µM. 0.44% of 310,000 active;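 active = calcium response B-score plate-corrected fluorescence ratio at least 3 library SD, with starting fluorescence B-score inside 5 SD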
#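 System: HEK293 cells stably expressing human MrgX1 receptor; Dosing: test compound in the initial addition of three; Schedule: overnight plating, then 30 min 37 °C plus 30 min room-temperature dye loading; Detection: kinetic calcium dye fluorescence, Fluo-4 NW; Controls: per-plate positive and negative controls for Z′ factor.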
# RGS4 inh: inhibitors of human RGS4; B-score at 10 µM; HEK293 M3R/RGS4 inducible, Fluo-4 calcium flux; stronger effect = higher value; triggered by carbachol at its EC20; 0.45% of 310,000 active; AID 463165;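 active = B-score, a plate-corrected calcium signal, over three deviations above library mean, with baseline fluorescence within five deviations of library mean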;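 also: RGS4 expression induced by doxycycline in cells with stable M3 receptor; B-score is computed from the integrated fluorescence ratio over baseline after carbachol; higher B-score means a larger calcium signal and so more RGS4 inhibition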
# Target sequence (P49798 whole entry, looked up): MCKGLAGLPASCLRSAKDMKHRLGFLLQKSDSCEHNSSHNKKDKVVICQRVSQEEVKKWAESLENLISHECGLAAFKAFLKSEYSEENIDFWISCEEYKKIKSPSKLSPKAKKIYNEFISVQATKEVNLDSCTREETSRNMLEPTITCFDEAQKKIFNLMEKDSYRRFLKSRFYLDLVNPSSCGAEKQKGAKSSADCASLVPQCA
# MrgX1 ant reconf: confirmation of human MrgX1 receptor antagonists. AID 602420. MrgX1-HEK293, BAM8-22 calcium flux, Fluo-4; stronger effect = lower value. shares compounds with MrgX1 antagonist. remaining BAM8-22 calcium response % of control (stronger effect = lower value), % at 10 µM. 19% of 2,300 active;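 active = remaining agonist calcium response no higher than 100% minus 3 SD of agonist-only control wells, with starting fluorescence near control levels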;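 also: agonist BAM8-22 given at a near maximal EC90 to ECmax level; peak minus minimum fluorescence divided by baseline after agonist addition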
# HEK293 Ca flux: counter-screen for MrgX1 antagonists: effect in parental HEK293 cells; fluorescence ratio F(max-min)/F0 at 10 µM; 2% of 4,000 active; shares compounds with MrgX1 antagonist; Fluo-4 calcium fluorescence, FDSS; AID 624111;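 active = duplicate-averaged calcium fluorescence ratio at least three times the standard deviation of buffer wells, a nonspecific response in parental cells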
# HEK293 Ca counter: activity in parental HEK293 cells without MrgX1; parental HEK293 calcium flux, Fluo-4 fluorescence ratio; stronger effect = higher value; fluorescence ratio F(max-min)/F0 at 10 µM; shares compounds with MrgX1 antagonist; 0.4% of 4,000 active;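 active = calcium fluorescence ratio, averaged over duplicates, at least 3 SD of the buffer-well ratio, meaning a nonspecific response in receptor-free cells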;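 also: untransfected parental HEK293 lacking MrgX1 used as counterscreen for MrgX1 allosteric activators; fluorescence change taken during the second addition on a kinetic imager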
# HEK293 Ca cntr2: counter-screen for MrgX1 activators: effect in parental HEK293 cells | shares compounds with MrgX1 antagonist | Fluo-4 calcium fluorescence (FDSS); stronger effect = higher value | fluorescence ratio F(max-min)/F0 at 10 µM | 8.7% of 4,000 active;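 active = calcium fluorescence ratio at least three times the spread of buffer wells, meaning a non-specific response in parental cells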
# Active calls of the source: *; i = inactive; . = not tested or not shown.
SMILES,MrgX1 PAM,MrgX1 antagonist,RGS4 act,MrgX1 agonist,RGS4 inh,MrgX1 ant reconf,HEK293 Ca flux,HEK293 Ca counter,HEK293 Ca cntr2
O=C(Nc1ncc2c(n1)-c1ccccc1CC2)c1ccc(Cl)cc1,i,-5.2*,i,i,i,i,i,i,i
Cc1ccc(NC(=O)C2CCN(S(=O)(=O)c3ccc4c(c3)NC(=O)C(C)S4)CC2)cc1Cl (stereo not drawn),i,-4.6*,i,i,i,86%*,i,i,i
O=[N+]([O-])c1cc2oc3c(c2c(C=NCc2ccccc2)c1O)CCCC3,i,i,i,i,i,.,.,.,.
Cc1cc2ccccn2c1C(=O)c1ccc([N+](=O)[O-])cc1[N+](=O)[O-],i,i,i,i,i,.,.,.,.
CCOC(=O)N1CCC(N2C(=O)c3ccc(C(=O)O)cc3C2=O)CC1,i,i,i,i,i,.,.,.,.
O=C(Oc1ccc(Oc2ccccc2)cc1)N1CCC(O)CC1,i,i,i,i,i,.,.,.,.
COc1ccc(CC(=O)NNC(=O)c2cc(C)oc2C)cc1OC,i,i,i,i,i,.,.,.,.
CC(=O)c1ccc(NC(=O)c2cnn3c(C(F)F)cc(C4CC4)nc23)cc1,i,-5*,i,i,i,i,i,i,i
CCCCCCCCCCOC(=O)Cn1c(COc2ccc(Cl)cc2)[n+](C)c2ccccc21,i,-10*,i,i,i,i,i,i,i
CC(CNC(=O)c1ccc(NC2=NC3CS(=O)(=O)CC3S2)cc1)c1ccccc1 (stereo not drawn),i,-5.2*,i,i,i,i,i,i,i
Cc1ccc(NS(=O)(=O)c2ccc(C(=O)N3CCN(c4ncccn4)CC3)cc2)cc1,i,-5.4*,i,i,i,i,i,i,i
Brc1ccc(CNc2cc3c(cc2Br)OCCO3)cc1,i,-4.5*,i,i,i,i,i,i,i
CCCCNC(=S)N/N=C1\C(=O)c2cccc3cccc1c23,i,i,i,i,i,.,.,.,.
Cc1cccc(C(=O)NCc2nnc(SCc3ccc(F)cc3)n2C)c1,i,-4.8*,i,i,i,i,i,i,i
CN(CCCOc1ccccc1Br)Cc1ccccc1,i,-6*,i,i,i,i,i,i,i
N#C/C(=N\Nc1ccc(S(=O)(=O)N2CCc3ccccc32)cc1)C(N)=S,i,i,i,i,i,.,.,.,.
CC12CCC(C(=O)N(CC(O)CN3CCCCCC3)C1=O)C2(C)C (stereo not drawn),i,i,i,i,i,.,.,.,.
O=C1Nc2ccc(S(=O)(=O)N3CCCC3)c3cccc1c23,i,i,i,i,i,.,.,.,.
Fc1ccc(NC(=S)Nc2cccnc2)cc1,i,i,i,i,i,.,.,.,.
NS(=O)(=O)c1ccc(NC(=O)COc2cccc3ccccc23)cc1,i,i,i,i,i,.,.,.,.
COCCNC(=O)C1CC2Cn3c(nc4cc5ccccc5cc43)C2N1C (stereo not drawn),i,-5.3*,i,i,i,i,i,i,i
CN(C)C1=NC[C@H](Cc2ccccc2)N1CCCC1CCCC1,i,-5.6*,.,i,.,i,i,i,i
CCOc1ccc(C(=O)Nc2ccc3[nH]ncc3c2)cc1,i,i,i,i,i,.,.,.,.
COc1ccc(CC(=O)OCC(=O)Nc2ncc(Cl)cc2Cl)cc1,i,-4.7*,i,i,i,i,i,i,i
CC(=O)c1ccc(N/N=C(/C(N)=O)C2=NC(C)(C)Cc3ccccc32)cc1,i,i,i,i,i,.,.,.,.
SMILES,MrgX1 PAM,MrgX1 antagonist,RGS4 act,MrgX1 agonist,RGS4 inh,MrgX1 ant reconf,HEK293 Ca flux,HEK293 Ca counter,HEK293 Ca cntr2
Cn1cc(S(=O)(=O)N2CCCC2)cc1C(=O)N1CCN(c2ccccc2)CC1,i,-7.7*,i,i,i,84%*,i,i,i
CCN(CC(=O)Nc1c(F)cccc1F)C(=O)c1ccc(C#N)cc1,i,i,i,i,i,.,.,.,.
CCNC(=S)NCc1ccco1,i,-6.2*,i,i,i,i,i,i,i
COc1cc(CNCCSc2nnnn2C)cc(Br)c1OCc1ccccc1F,i,i,i,i,i,.,.,.,.
Cc1ccc2c(c1)CCCN2S(=O)(=O)c1cccc(C(=O)Nc2ccccc2C(=O)O)c1,i,-6.7*,i,i,i,67%*,i,i,i
O=C(NCc1ccccc1)C(=O)NCC1CCCN1S(=O)(=O)c1cccs1 (stereo not drawn),i,-16*,i,i,i,i,i,i,i
COc1cccc(CN(C)C(=S)Nc2cccc(C)c2)c1,i,-4.9*,i,i,i,i,i,i,i
CCOc1ccc(NCc2nnc(SCC(=O)Nc3cc(C)on3)n2-c2ccccc2OC)cc1,i,i,i,i,i,.,.,.,.
COc1ccc(CCNc2ccc([N+](=O)[O-])cn2)cc1,i,i,i,i,i,.,.,.,.
CC(C)[C@H](NC(=O)c1ccco1)C(=O)OCC(=O)c1ccc2c(c1)NC(=O)CO2,i,i,i,i,i,.,.,.,.
N#CCSc1n[nH]c2nc3c(c(=O)n12)C1(CCCCC1)Cc1ccccc1-3,i,i,i,i,i,.,.,.,.
Cc1nn(C)c(C)c1CNC(=O)c1nn2c(c1Cl)NC(c1cccs1)CC2C(F)(F)F (stereo not drawn),i,-8.7*,i,i,i,i,i,i,i
NC(=O)CC(NC(=O)Cc1ccc(Br)cc1)c1ccc(N2CCC(N3CCCC3)CC2)c([N+](=O)[O-])c1 (stereo not drawn),i,i,i,i,i,.,.,.,.
